This is a sample that favours compounds with a hit; in the whole collection about 2.5% have one here.
HCV NS3 hel inh = inhibitors of HCV NS3 helicase, primary screen, biochemical, Cy5 molecular beacon fluorescence; Hepatitis C virus NS3 helicase; NS3 helicase DNA unwinding; inhibition, % at 10.9 µM; 0.56% of 290,000 active; AID 1800, 2009;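 active = inhibition above the mean of all tested compounds plus 3 SD, set per campaign, cut at about 35% in these data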;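 note: 0% = DMSO wells and 100% = thioflavine S control wells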
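System: NS3 helicase fragment of HCV / Schedule: 1 h at 25 °C / Control set: DMSO alone as 0% and 110 µM thioflavine S as 100% / Reagent: Cy5/quencher beacon DNA duplex and ATP to start / Technique: Cy5 fluorescence / Replication: singlicate / Evaluation: % inhibition of end-to-start signal ratio versus controls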
SUMO1-SIM PPI = modulators of SUMO1 protein-protein interactions, primary screen, biochemical, uHTS | Small ubiquitin-related modifier 1 (Homo sapiens), P63165 | SUMO1 binding to a labelled peptide, TR-FRET, 1 h | inhibition, % at 20 µM | 0.33% of 360,000 active | AID 602429, 2012
DNMT1 block = human DNMT1 methyltransferase inhibitors, primary screen, biochemical, molecular beacon, fluorescence, HinP1I cleavage, uHTS. DNA (cytosine-5)-methyltransferase 1 (Homo sapiens), P26358. inhibition (reported as % activation of signal), % at 10 µM. 0.83% of 360,000 active. AID 588458, 2011; in the data active = inhibition above about 50%
Pemphigus Ab inh = inhibitors of pemphigus antibody binding to DSG3, primary screen, biochemical, bead-based, flow cytometry, scFv-GFP; binding (percent of control), % at 10 µM; Desmoglein-3 (Homo sapiens), P32926; DSG3-coupled beads, scFv-anti-DSG3-GFP binding; active compounds read low; 0.48% of 310,000 active;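 active = binding more than 3 SD below its plate's average and above zero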;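 note: hits lower antibody fragment binding to DSG3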
Target sequence (P32926 whole entry, looked up, the tested form may be a part): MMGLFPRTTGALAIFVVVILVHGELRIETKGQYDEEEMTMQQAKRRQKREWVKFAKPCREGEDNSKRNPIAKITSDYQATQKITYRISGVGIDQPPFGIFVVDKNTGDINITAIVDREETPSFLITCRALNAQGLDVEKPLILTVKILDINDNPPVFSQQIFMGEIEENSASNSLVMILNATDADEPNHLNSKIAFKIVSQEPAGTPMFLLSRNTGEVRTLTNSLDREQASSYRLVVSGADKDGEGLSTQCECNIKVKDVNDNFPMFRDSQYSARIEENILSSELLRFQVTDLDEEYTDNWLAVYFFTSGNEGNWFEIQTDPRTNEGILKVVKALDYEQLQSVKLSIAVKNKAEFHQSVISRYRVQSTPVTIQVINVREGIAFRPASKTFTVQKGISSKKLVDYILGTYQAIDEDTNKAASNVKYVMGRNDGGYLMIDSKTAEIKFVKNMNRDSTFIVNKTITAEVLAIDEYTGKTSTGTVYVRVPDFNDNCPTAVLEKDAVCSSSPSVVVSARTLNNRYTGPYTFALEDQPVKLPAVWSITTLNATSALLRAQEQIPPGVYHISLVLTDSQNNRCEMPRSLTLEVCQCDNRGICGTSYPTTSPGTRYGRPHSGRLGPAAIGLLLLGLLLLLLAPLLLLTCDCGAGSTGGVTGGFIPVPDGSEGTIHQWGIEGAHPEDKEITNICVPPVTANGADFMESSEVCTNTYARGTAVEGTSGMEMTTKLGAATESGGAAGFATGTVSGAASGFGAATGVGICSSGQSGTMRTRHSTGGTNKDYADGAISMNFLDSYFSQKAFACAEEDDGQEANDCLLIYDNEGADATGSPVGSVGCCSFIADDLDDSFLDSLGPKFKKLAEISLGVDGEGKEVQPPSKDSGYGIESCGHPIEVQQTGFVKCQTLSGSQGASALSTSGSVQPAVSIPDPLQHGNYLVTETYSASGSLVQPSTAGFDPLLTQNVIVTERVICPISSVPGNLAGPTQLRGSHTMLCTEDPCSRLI
UHRF1 MBD2 ctr = UHRF1 methylated DNA binding inhibitors, primary screen, counter-screen for MBD2 inhibitor project, biochemical, TR-FRET, human UHRF1, single concentration | 0.75% of 370,000 active | inhibition, % at 4.4 µM | E3 ubiquitin-protein ligase UHRF1 (Homo sapiens), Q96T88 | AID 687016, 2013 | UHRF1 binding to methylated oligo; in the data active = inhibition above about 21%;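 note: UHRF1 SRA domain binding a hemimethylated CpG hairpin DNA probe; 0% = median of test compound wells and 100% = reference inhibitor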
MBD2 inh = inhibitors of MBD2 binding to methylated DNA, primary screen, biochemical, TR-FRET, DNA-binding domain, human; inhibition, % at 4.4 µM; AID 686964, 2013; MBD2 binding to methylated oligonucleotide; 0.31% of 370,000 active; in the data active = inhibition above about 13%
NS3 helicase cf = HCV NS3 helicase inhibitors, retest, confirmation, biochemical, Cy5 molecular beacon fluorescence, triplicate; shares compounds with HCV NS3 hel inh; NS3 helicase DNA unwinding; inhibition, % at 10.9 µM; 31% of 1,600 active; AID 1943, 2009;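 active = inhibition above the mean of all tested compounds plus 3 SD, cutoff set per campaign, cut at about 36% in these data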
FID counter trip = compounds displacing fluorescent DNA intercalator, artefact control for HCV NS3 helicase inhibitor project, biochemical, FID fluorescence, triplicate. shares compounds with HCV NS3 hel inh. DNA fluorescent intercalator displacement. inhibition, % at 7.9 µM. 4% of 1,600 active. AID 1945, 2009;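 note: 0% = vehicle and 100% = reference compound; higher means more displacement of ethidium bromide from the DNA hairpin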
DNA FID DR = compounds displacing fluorescent intercalator from DNA, dose response, counter-screen for HCV NS3 helicase inhibitor project, biochemical, fluorescence | 120 tested, under 10 active | fluorescent intercalator displacement from DNA | shares compounds with HCV NS3 hel inh | IC50, µM; call rule not given here
Beacon interf DR = spectral interference with molecular beacon fluorescence, dose response, artefact control for DNMT1 inhibitor project, biochemical, fluorescent molecular beacon; shares compounds with DNMT1 block; spectral interference counter-screen; IC50, µM; 200 tested, under 10 active; AID 602382, 2012; call rule not given here
DNMT1 confirm = DNMT1 methyltransferase inhibitor retest, confirmation, biochemical, molecular beacon, fluorescence, single concentration; DNMT1 molecular beacon HinP1I cleavage; shares compounds with DNMT1 block; inhibition, % at 10 µM; 8% of 2,300 active;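 active = average inhibition of at least 30% in the single-concentration confirmation test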
Beacon interf = shows spectral interference in the DNMT1 beacon assay; AID 602387; activation (fluorescence interference), % at 10 µM; DNMT1 molecular beacon spectral interference counterscreen, fluorescence 485/520; shares compounds with DNMT1 block; 1% of 2,300 active;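 active = activation of at least 30% at 10 µM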;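 note: DNMT1 catalytic domain with a HinP1I cleavage step and a FAM/dabcyl DNA beacon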
UHRF1 ctr MBD2 = UHRF1 methylated DNA binding inhibitors, counter-screen for MBD2 inhibitor project, biochemical, TR-FRET, human UHRF1. shares compounds with MBD2 inh. UHRF1 binding to methylated oligonucleotide. inhibition, % at 4.4 µM. 25% of 1,000 active; in the data active = inhibition above about 21%;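 note: UHRF1 SRA domain binding a labeled hemimethylated CpG hairpin DNA; 0% = vehicle only and 100% = reference inhibitor with vehicle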
MBD2 confirm = inhibitors of MBD2 binding to methylated DNA, confirmation, biochemical, TR-FRET, DNA-binding domain, human; TR-FRET MBD2-DBD binding to methylated oligonucleotide; 26% of 1,000 active; shares compounds with MBD2 inh; inhibition, % at 4.4 µM; in the data active = inhibition above about 14%
* marks the source's active call; other numbers are inactive results; . = no result shown. Cut-off read from the data, not from the text of the source, unless noted: active = inhibition above about 37%; inactive = the rest.

SMILES	HCV NS3 hel inh	SUMO1-SIM PPI	DNMT1 block	Pemphigus Ab inh	UHRF1 MBD2 ctr	MBD2 inh	DNMT1 confirm	Beacon interf	others
O=C1NN(c2ccccc2)C(=O)/C1=C/c1ccc(-c2ccc(Cl)c(C(=O)O)c2)o1	12.6	20.0	85.2*	113.4	22.9*	0.3	11.8	0.3
O=C(Nc1ccc(Nc2ccncc2)cc1)c1ccc(Nc2ccnc3ccc([N+](=O)[O-])cc23)cc1	52.6*	127.8*	-70.3	59.9*	32.1*	15.7*	.	.	NS3 helicase cf=77.8*;FID counter trip=102.7*;UHRF1 ctr MBD2=38.2*;MBD2 confirm=33.6*
O=c1ccc2[n+]([O-])c3ccc(O)cc3oc-2c1	36.8*	2.1	57.5*	98.7	78.1*	28.1*	.	.	NS3 helicase cf=-0.5;FID counter trip=-40.5;UHRF1 ctr MBD2=72.7*;MBD2 confirm=31.1*
O=C(/C=C/c1ccc2c(c1)OCO2)NCCS(=O)(=O)N1CCN(c2ccccc2)CC1	.	1.2	71.2*	103.9	0.3	0.9	6.2	3.7
CCN1CCC(N2CCN(c3ccc(Cl)cc3)CC2)CC1	-0.4	.	.	.	.	.	.	.
CCOc1cccc(CNCCO)c1OCc1ccc(Cl)cc1Cl	-33.5	-1.5	1.5	105.5	-1.3	-2.5	.	.
O=c1[nH][nH]c2c1C(c1ccc(F)cc1)OC(CCc1ccccc1)C2 (stereo not drawn)	.	5.9	.	.	-8.1	-5.1	.	.
Cc1noc(C)c1Cn1nc(C(=O)O)c2ccccc2c1=O	-0.7	-2.8	2.3	103.1	0.5	31.8*	.	.	UHRF1 ctr MBD2=2.7;MBD2 confirm=1.2
CC(C(=O)O)N1C(=O)/C(=C/C=C/c2ccco2)SC1=S (stereo not drawn)	51.1*	99.9*	83.3*	69.1*	101.0*	101.5*	.	.	NS3 helicase cf=81.5*;FID counter trip=1.6;UHRF1 ctr MBD2=103.2*;MBD2 confirm=110.2*
COc1ccc(OC)c(/C=C2\SC(=S)N(NS(=O)(=O)c3ccc(C)cc3)C2=O)c1	-5.4	-9.2	5.9	90.3	-0.3	-4.7	.	.
C=CCN1CCS(=O)(=O)N(Cc2ccccc2)[C@@H](C(C)C)C1=O	.	1.5	3.0	105.4	-0.2	-2.2	.	.
COc1ccc(N(CC(=O)Nc2c(C)cccc2C)S(=O)(=O)c2ccccc2[N+](=O)[O-])c(OC)c1	12.4	-2.1	-4.4	100.5	1.5	3.3	.	.
C=C1c2cccc(O)c2C(O)=C2C(=O)[C@]3(O)C(O)=C(C(N)=O)C(=O)[C@@H](N(C)C)[C@@H]3[C@@H](O)[C@H]12	84.7*	72.0*	90.3*	96.5	97.7*	91.0*	.	.	NS3 helicase cf=55.5*;FID counter trip=16.9;DNA FID DR=>79.4;UHRF1 ctr MBD2=21.0*;MBD2 confirm=9.1
O=C1/C(=C/C=C/c2ccco2)SC(=S)N1NS(=O)(=O)c1ccccc1	65.6*	112.2*	86.9*	51.1*	96.7*	68.7*	.	.	NS3 helicase cf=72.9*;FID counter trip=16.6;UHRF1 ctr MBD2=88.1*;MBD2 confirm=51.5*
COc1ccccc1CC(NC(C)=O)C(=O)NC1CCN(c2nnnn2-c2ccccc2)CC1 (stereo not drawn)	5.8	-1.6	0.8	99.5	.	.	.	.
COc1ccccc1N1CCN(S(=O)(=O)c2ccc3c(c2)NC(=O)C(C)S3)CC1 (stereo not drawn)	-16.5	0.3	-1.8	.	0.5	-1.5	.	.
O=C(CCN1C(=O)/C(=C/c2ccco2)SC1=S)Nc1ccc(O)cc1C(=O)O	41.7*	40.3*	71.2*	105.0	94.6*	68.4*	7.5	-2.6	NS3 helicase cf=65.7*;FID counter trip=13.1;UHRF1 ctr MBD2=37.9*;MBD2 confirm=8.2
Cc1ccc(NC(=O)c2cccs2)cc1NC(=O)c1ccc(F)cc1	-0.3	9.0	-0.6	128.2	1.4	1.7	.	.
CCOC(=O)c1c(C)c(C(=O)NCc2ccccn2)c(C)n1CC	3.6	0.6	0.4	101.9	.	.	.	.
Cc1cc2cc(C(c3nnnn3CC3CCCO3)N3CCCc4ccccc43)c(=O)[nH]c2cc1C (stereo not drawn)	8.3	-4.3	-12.8	105.1	-8.5	-3.3	.	.
CCc1cc(=O)oc2cc(C)c(CN3CCCC3)c(O)c12	39.3*	39.1	86.6*	101.8	32.4*	14.6*	4.3	1.0	NS3 helicase cf=30.0;FID counter trip=8.0;UHRF1 ctr MBD2=16.1;MBD2 confirm=10.9
N=C1C(c2nc3ccccc3s2)=C(O)CN1NC(=O)c1c[nH]c2ccccc12	-9.0	-7.1	64.9*	95.5	-20.8	15.3*	2.3	0.4	UHRF1 ctr MBD2=-12.4;MBD2 confirm=21.8*
O=C(O)c1ccc(-n2cccc2/C=C2/NC(=O)N(c3cccc(Cl)c3)C2=O)cc1	41.2*	-2.3	94.3*	87.6	81.0*	38.8*	83.8*	-3.6	NS3 helicase cf=69.5*;FID counter trip=-16.7;DNA FID DR=>79.4;Beacon interf DR=>99;UHRF1 ctr MBD2=78.2*;MBD2 confirm=49.1*
O=C(Cc1ccc(F)cc1)N/N=C/c1ccc(-c2ccc(Cl)c(C(=O)O)c2)o1	16.4	-8.8	0.6	102.3	-1.0	-0.9	.	.
CN(C)CCOc1nc(-c2ccccc2)nc2c1oc1ccccc12	-38.9	0.2	64.5*	106.6	-60.6	6.4	57.2*	2.2	Beacon interf DR=>99
CCOC(=O)C1Nc2ccc(C(=O)O)cc2C2C=CCC12 (stereo not drawn)	53.9*	48.1*	59.8*	105.7	71.9*	26.6*	.	.	NS3 helicase cf=67.4*;FID counter trip=-15.5;UHRF1 ctr MBD2=48.3*;MBD2 confirm=10.9
O=C(c1cccnc1)N1CCN(C(=O)c2cccc(Cl)c2)CC1	5.8	-2.8	1.2	96.1	-1.6	0.7	.	.
O=C(/C=C/c1ccco1)NC1=NCCS1	-0.2	-9.7	0.5	99.4	-2.3	-1.3	.	.
Cc1cc2nn(-c3ccc(F)cc3)nc2cc1N	27.3	-17.2	-19.9	125.3	0.9	-0.3	.	.

From PubChem BioAssay
